Source: PubChem BioAssay
A number with no mark means an inactive call. Records with an inconclusive call do not appear. Active and inactive are the calls of the source.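 The calls were made as follows, unless noted: active = RAM network inhibition above 8.4% in each of two replicates, 3 SD over the compound average; inconclusive = above 8.4% inhibition in only one replicate; inactive = 8.4% inhibition or less in each replicate.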

Assays:
[1] = OD615 S. cerevisiae growth inhibition, permissive medium, pilot counter-assay, permissive growth control for S. cerevisiae lifespan shortening project (AID 705;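 active = growth inhibition above 25% in both replicates, a cutoff set 3 SD above the mean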); details: OD615, 24 h, at 10 µM, stronger effect = higher value
How it was run: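 Test system: Saccharomyces cerevisiae strain carrying genetically modified DeaD replicative-lifespan system; buffer or medium: SC raffinose/galactose permissive medium; dosing: one dose 10 µM, DMSO 0.25% final; times: 24 h exposure, 30 °C; measured by: OD at 615 nm; read-out basis: growth inhibition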

[2] = Restrictive medium S. cerevisiae growth inhibition, OD615, pilot screen of yeast lifespan reduction project, restrictive growth control (AID 706;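 active = growth inhibition above a set limit, 3 SD over mean compound inhibition, in both replicates, cut at about 43% in these data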;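 also: modified DeaD lifespan yeast strain shifted to restrictive glucose medium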); details: OD615, 48 h, at 10 µM, stronger effect = higher value
How it was run: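 material = engineered S. cerevisiae DeaD strain | buffer or medium = glucose-based CSMM-D restrictive medium | dosing = one concentration, 10 µM final, 0.25% DMSO | schedule = 4 h pre-growth plus 48 h compound exposure, 30 °C | detection = OD615 absorbance reading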

[3] = viability gain of MRP-1-high H69AR cells under doxorubicin, pilot screen, MRP-1 activator project, CellTiter-Glo, duplicate (AID 807;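 active = viability increase at or above a cutoff of the median across tested compounds plus 3 SD, cut at about 8.5% in these data, passing the limit was not always enough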;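 also: compound pretreatment 18-22 h then 72 h combined with doxorubicin; 0% = doxorubicin alone and 100% = vehicle without doxorubicin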); details: H69AR viability with doxorubicin, CellTiter-Glo luminescence; at 10 µM; stronger effect = higher value
[4] = growth suppression of beta-catenin knockout HCT116, pilot screen, human colon tumor cells (AID 823;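 active = cell viability at or below a set limit in both duplicate runs, the limit being the all-compound median minus 4 SD, cut at about 23% in these data, passing the limit was not always enough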;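 also: 0% = wells killed by 20 µM Hyamine and 100% = untreated DMSO cell wells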); details: CellTiter-Glo, 60 h, at 10 µM, stronger effect = lower value
[5] = growth suppression of PTEN-deleted HCT116, pilot screen, cell-based, HCT116 clonal line, CellTiter-Glo (AID 824;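 active = viability at or below 27.92% in each of two runs, the all-compound median minus 4 SD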;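 also: 0% = 20 µM Hyamine control and 100% = vehicle cell control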); details: 60 h, at 10 µM, stronger effect = lower value
[6] = inhibitors of the yeast RAM network, pilot screen, dse1pr::URA3 reporter, 5-FOA selection (AID 869;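 active = inhibition over a set limit, the all-compound mean plus 3 SD, in both replicate runs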;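 also: 0% = DMSO wells with no growth and 100% = 10 µM 1-NA-PP1 with full growth; RAM network block rescues cells from 5-FOA so hits raise OD615 growth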); details: S. cerevisiae dse1pr::URA3 5-FOA growth, OD615, 2 d; at 10 µM; stronger effect = higher value; strain carries analog-sensitive mutant Cbk1 kinase
[7] = RAM signaling pathway blockade in yeast – S. cerevisiae, Pdr1DBD-CYC8 efflux-inhibited sensitized strain, primary screen (AID 1298);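 also: 0% = DMSO untreated cells without growth and 100% = 10 µM 1-NA-PP1 full growth; higher means more yeast growth rescued from 5-FOA killing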; details: S. cerevisiae cbk1-as DSE1-URA3 strain, 5-FOA growth OD615, 2 d; at 50 µM; stronger effect = higher value

Row | SMILES | growth inhibition [1] [%] | growth inhibition [2] | viability increase [3] [%] | viability [4] [%] | viability [5] [%] | inhibition [6] [%] | RAM network inhibition [7] [%]
1 | O=C(CSc1nnc(COc2ccccc2)o1)Nc1nccs1 | 6.56 | 4.11% | -2.31 | 95.6 | 96.4 | 1.78 | 3.24
2 | CC1CCCN(C(c2ccccc2)c2sc3ncnn3c2O)C1 (configuration not stated) | -7.14 | -1.14% | 3.23 | 96.6 | 84.8 | 2.16 | 4.56
3 | CCOC(=O)c1ccc(N=c2sc(C(=O)OC)cc(=O)n2CCCN2CCOCC2)cc1 | -4.99 | -3.88% | -8.16 | 57.4 | 52.6 | 2.12 | 2.6
4 | Cc1cc(-c2c(C)n([O-])c(C)c(C)[n+]2=O)ccc1F | -10.8 | -3.75% | 0.1 | 102 | 98.2 | 1.03 | 0.32
5 | COC(=O)CN(c1ccccc1)S(=O)(=O)c1ccccc1 | -15.8 | -2.47% | -0.03 | 101 | 99.8 | 1.01 | 0.88
6 | O=C(O)CCCCCN1C(=O)c2ccc(C(=O)O)cc2C1=O | -14.4 | -10.8% | 1.08 | 103 | 105 | 1.88 | 6.72
7 | CCOC(=O)CN1CC23C=CC(O2)C(C(=O)NCc2ccccc2OC)C3C1=O (configuration not stated) | 1.34 | 8.84% | -3.18 | 103 | 102 | 2.3 | 0.15
8 | CC1CCCCC1NC(=O)c1ccc(CNc2c(N3CCCC3)c(=O)c2=O)cc1 (configuration not stated) | -2.63 | 8.32% | -0.12 | 96.7 | 90.8 | 1.01 | 0.72
9 | CC1CCCN(C(=O)c2ccc3c(c2)C(=O)N(CCC2=CCCCC2)C3=O)C1 (configuration not stated) | -5.42 | -30.7% | -0.25 | 87.5 | 83.8 | 0.28 | 3.27
10 | CC1=CC(C)(C)N(C(=O)CSc2nnc(-c3ccccc3)o2)c2ccc(C)cc21 | -10 | 2.73% | -5.46 | 62 | 66.2 | 0.325 | 6.03
11 | CCn1c(=O)c2cc(C(=O)N3CCCC3)sc2c2ccccc21 | -4.95 | 13% | -1.55 | 111 | 96.8 | 1.59 | 2.1
12 | O=C1c2cccnc2C(=O)N1Cc1cccs1 | -1.61 | -4.64% | -0.5 | 98.5 | 102 | 1.4 | 0.21
13 | CCC1(C(=O)O)NC(c2cccc(OC)c2O)C2C(=O)N(c3ccccc3)C(=O)C21 (configuration not stated) | -6.47 | 1.83% | -2.33 | 102 | 93.8 | 3.62 | 1.14
14 | Cc1ccc2c(c1)c1c(n2CC(O)Cn2c(C)nc3ccccc32)C(=O)CCC1 (configuration not stated) | -7.12 | -1.9% | -0.7 | 59.2 | 62.2 | 2.33 | 7.19
15 | Cc1cc(=O)oc2cc3c(cc12)OCCN3 | 5.96 | 2.04% | -1.47 | 93 | 97.6 | 2.65 | 3.78
16 | Cc1cc(C)c(NC(=O)C(C)(C)C)c(Cl)c1 | -6.4 | 6.2% | -0.89 | 89.8 | 86.2 | 1.72 | 1.23
17 | COc1cc(=O)[nH]c(=O)n1C(=O)Cc1ccccc1 | -1.48 | -1.73% | 0 | 97.4 | 104 | -0.145 | 4.08
18 | O=C(Nc1ccccc1C(=O)NC(Cc1c[nH]c2ccccc12)C(=O)O)c1ccco1 (configuration not stated) | -11 | -11.3% | -2.96 | 102 | 97.1 | 0.95 | 2.94

Row | SMILES | growth inhibition [1] [%] | growth inhibition [2] | viability increase [3] [%] | viability [4] [%] | viability [5] [%] | inhibition [6] [%] | RAM network inhibition [7] [%]
19 | COc1ccc(S(=O)(=O)N2CCC(C(=O)Nc3cccc(Cl)c3)CC2)cc1OC | -2.42 | -2.81% | -3.54 | 75.9 | 78 | 0.63 | 1.52
20 | CCn1c(SCC(=O)N2CCCC2)nc2c(c1=O)SC(C)C2 (configuration not stated) | -17.4 | -27.5% | -4.48 | 101 | 95.6 | 1.73 | 3.14
21 | COC(=O)c1cccnc1-n1c(=O)c2cccnc2n(Cc2cccc(OC)c2)c1=O | -13.7 | 4.94% | -3.24 | 101 | 92.7 | 0.47 | -1.41
22 | O=C(NCCc1csc(-c2cccnc2)n1)c1ccco1 | 4.59 | 4.47% | -4.68 | 105 | 98.6 | 0.97 | 2.36
23 | COC(=O)c1ccccc1NC(=O)C1CCCN(c2nnc(-n3cccc3)s2)C1 (configuration not stated) | -1.67 | 4.77% | -2.28 | 86.2 | 82.2 | 1.65 | 8.61
24 | O=C(Cn1cc2c(n1)CCCCC2)NCc1ccccn1 | -5.75 | -16.1% | -2.27 | 95.6 | 90.8 | 3.27 | 4.15
25 | Cc1nnc(SCC(=O)N2CCOCC2)n1C | -6.97 | -18% | -0.95 | 106 | 101 | 2.25 | 2.02
26 | COc1cc(OC)c(NC(=O)c2ccc(Br)o2)cc1Cl | -8.78 | 7.46% | -7.05 | 69.8 | 70.6 | 1.47 | 10.5
27 | COc1ccccc1NC(=O)C1C2C=CC3(CN(Cc4cccnc4)C(=O)C13)O2 (configuration not stated) | 6 | 4.22% | 0.16 | 98.2 | 103 | -0.25 | -0.51
28 | CCOc1ccc(C2N(c3ccc(OC)cc3)C(=O)C3CCCN32)cc1OC (configuration not stated) | -1.7 | -0.11% | -2.39 | 98.7 | 101 | 1.57 | 3
29 | COc1ccc(N(CC(=O)Nc2ccc3c(c2)OCCO3)S(=O)(=O)c2c(C)nn(C)c2C)cc1 | -9.27 | -19.9% | -2.36 | 99.4 | 95.9 | 0.73 | 4.15
30 | COC(=O)NCC(c1cccnc1)N1CCN(c2ccccc2)CC1 (configuration not stated) | -3.09 | -0.34% | 0.41 | 91.3 | 96.8 | 0.355 | -1.35
31 | COC(=O)c1sc2nc3c(cc2c1N)COC(C)(C)C3 | -6.75 | -7.37% | -1.54 | 101 | 94.1 | 1.19 | 3.17
32 | COc1ccc(C2C(C(=O)NC(C)C)c3ccccc3C(=O)N2C)cc1OC (configuration not stated) | -12.9 | -13.2% | -0.58 | 105 | 101 | 0.95 | 5.34
33 | O=C1CCCc2c1[nH]c1c(Br)cccc21 | 5.96 | -1.3% | 0.96 | 108 | 105 | 0.425 | 3.4
34 | c1ccc(Cc2nnc3sc(-c4ccc5c(c4)OCCO5)nn23)cc1 | 4.51 | 55.8% (active) | 0.47 | 105 | 93.5 | 1.33 | 12.8
35 | Cc1cccn2cc(CCNC(=O)c3ccc(Br)o3)nc12 | -8.18 | -5.67% | -1.61 | 99 | 94.3 | 1.12 | 1.91
36 | CCOC(=O)C(C)Sc1nnc(Cc2cc(=O)[nH]c(=O)[nH]2)n1-c1ccc(OCC)cc1 (configuration not stated) | 2.12 | -6.84% | -0.85 | 109 | 101 | 0.75 | 2.89
